In PMC6298601 (Biochemical pharmacology, 2018):
Several values for one entry are separate records, joined by “and”; a condition that tells them apart may be missing. Equal values may be shown once. Entries after “also recorded” stand apart in the source; their conditions may differ. Read-outs that look alike come from different tables or passages of the source.

What was measured:
[1] = test system: MAO activity in Neuroscreen-1 (NS-1) cells; experiment: MAO activity in lysates of treated Neuroscreen-1; format: cell-based, rat; settings: deprenyl 1.0 μM, 12 hours
Method in brief: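 NS-1 cells (rat PC12 subclone) in suspension culture were treated for 12 hours with test compound (100 µM), a selective MAO-B inhibitor reference (1.0 µM) or ethanol, alongside untreated controls. Lysates were prepared from the cells. MAO activity in the lysates was measured by fluorometric kynuramine deamination, with kynuramine at 80 µM for MAO-A and 50 µM for MAO-B.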

[2] = cited from earlier work
recombinant human MAO-A = biological target: T1, recombinant human MAO-A (Homo sapiens, UniProt P21397); experiment: Fluorometric kynuramine deamination assay, recombinant human MAO-A inhibition; format: biochemical
T1 sequence (P21397 1-527): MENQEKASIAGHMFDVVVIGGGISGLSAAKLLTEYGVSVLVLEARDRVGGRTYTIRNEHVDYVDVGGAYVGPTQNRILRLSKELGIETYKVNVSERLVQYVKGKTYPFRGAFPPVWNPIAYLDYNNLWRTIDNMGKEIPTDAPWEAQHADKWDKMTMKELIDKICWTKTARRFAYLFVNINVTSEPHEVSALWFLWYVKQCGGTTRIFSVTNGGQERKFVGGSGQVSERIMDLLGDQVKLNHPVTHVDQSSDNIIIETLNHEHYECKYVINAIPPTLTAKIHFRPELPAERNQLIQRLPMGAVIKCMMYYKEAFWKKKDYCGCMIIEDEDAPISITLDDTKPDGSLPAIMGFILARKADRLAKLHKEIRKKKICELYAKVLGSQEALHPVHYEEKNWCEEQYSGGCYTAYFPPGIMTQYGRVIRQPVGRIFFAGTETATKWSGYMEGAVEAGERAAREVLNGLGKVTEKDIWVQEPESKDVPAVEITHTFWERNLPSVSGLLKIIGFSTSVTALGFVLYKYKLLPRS

recombinant human MAO-B [3] = biological target: T2, recombinant human MAO-B (Homo sapiens, UniProt P27338); experiment: biochemical; format: biochemical
T2 sequence (P27338 1-520): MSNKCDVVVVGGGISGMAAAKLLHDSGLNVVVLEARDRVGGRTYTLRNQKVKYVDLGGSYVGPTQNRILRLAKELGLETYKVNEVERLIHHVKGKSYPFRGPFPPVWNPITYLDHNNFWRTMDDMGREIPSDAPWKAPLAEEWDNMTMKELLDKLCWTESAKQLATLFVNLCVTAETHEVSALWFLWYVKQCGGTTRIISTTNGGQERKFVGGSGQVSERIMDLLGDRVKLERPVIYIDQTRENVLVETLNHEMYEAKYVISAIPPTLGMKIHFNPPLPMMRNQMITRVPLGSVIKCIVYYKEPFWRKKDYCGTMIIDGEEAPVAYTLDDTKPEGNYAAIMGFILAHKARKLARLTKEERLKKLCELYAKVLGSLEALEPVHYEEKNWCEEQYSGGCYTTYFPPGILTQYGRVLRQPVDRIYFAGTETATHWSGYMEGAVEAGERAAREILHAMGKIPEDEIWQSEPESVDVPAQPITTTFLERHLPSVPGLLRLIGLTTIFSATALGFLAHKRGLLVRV

[4] = Solubility observation at the concentrations tested; settings: at the concentrations tested in the MAO assays
recombinant human MAO-B [5] = biological target: T2, recombinant human MAO-B; format: biochemical
recombinant human MAO-B [6] = biological target: T2, recombinant human MAO-B; format: binding
recombinant human MAO-B [7] = biological target: T2, recombinant human MAO-B; format: biochemical; remark: listed apart in the source
[8] = read-out: MAO-B IC50 (μM) ± S.D., kynuramine 50 μM, test compounds 0.01 to 100 μM, mean ± S.D. of triplicate

Compound: R-(−)-deprenyl hydrochloride
- inhibition of MAO activity in NS-1 cells [1]: > 90%

Compound: CCCCC/C=C\C/C=C\C/C=C\C/C=C\CCCC(=O)NCC(=O)O [NA-glycine, N-arachidonyl-glycine]
- critical micellar concentration (CMC) ([2]; ref 48): > 100 µM

Compound: CCCCC/C=C\C/C=C\C/C=C\C/C=C\CCCC(=O)O [arachidonic acid]
- critical micellar concentration (CMC) ([2]; ref 46): 73 µM
- critical micellar concentration (CMC) ([2]; ref 47): ~ 30 μM

Compound: CCCCC/C=C\C/C=C\C/C=C\C/C=C\CCCC(=O)NCCO [Anandamide]
- IC50 (recombinant human MAO-A): > 100 µM
- IC50 (recombinant human MAO-B [3]): 40 ± 4.6 µM

Compound: CCCCC/C=C\C/C=C\C/C=C\C/C=C\CCCC(=O)N[C@H](C)CO [(R)-(+)-Methanandamide]
- IC50 (recombinant human MAO-B [3]; [8]): 51.1 ± 1.3 µM
- solubility issues [4]: did not show any solubility issues

Compound: CCCCC/C=C\C/C=C\C/C=C\C/C=C\CCCCOC(CO)CO [Noladin ether]
- IC50 (recombinant human MAO-B [3]; [8]): 18.2 ± 1.45 µM
- solubility issues [4]: did not show any solubility issues

Compound: CCCCC/C=C\C/C=C\C/C=C\C/C=C\CCCC(=O)OCCN [Virodhamine]
- inhibition of MAO-B after pre-incubation (recombinant human MAO-B [5]; 0.25 μM virodhamine, pre-incubation 0-15 min): 55-70%
- time dependence of MAO-B inhibition (recombinant human MAO-B [5]; pre-incubation 0-15 min, virodhamine 2.5 μM, deprenyl 0.100 μM): time-dependent
- inhibition of the enzyme activity at the concentration chosen (recombinant human MAO-B [5]; virodhamine 2.5 μM): > 60%
- nature of binding with MAO-B (reversibility) (recombinant human MAO-B [6]; equilibrium dialysis overnight): irreversible
- enzyme activity recovered after overnight dialysis (recombinant human MAO-B [6]; virodhamine 10.0 μM, 20 min at 37 °C, dialysis 14-16 h at 4 °C): 2.644 ± 0.450%
- inhibition of catalytic activity before dialysis (recombinant human MAO-B [6]; virodhamine 10.0 μM, 20 min incubation): almost complete inhibition
- MAO-B Type of Inhibition (recombinant human MAO-B [7]; Lineweaver-Burk analysis and dialysis): mixed mechanism/irreversible binding; also recorded: mixed enzyme inhibition mechanism
- Ki (recombinant human MAO-B [7]; read-out: MAO-B Ki (μM) ± S.D., kynuramine 1.90 to 500 μM, mean ± S.D. of triplicate): 0.258 ± 0.037 µM
- fold greater inhibition of MAO-B compared to MAO-A (recombinant human MAO-B [3]; ratio of IC50 MAO-A / MAO-B): ~ 55 fold and > 54 fold
- IC50 (recombinant human MAO-B [3]; [8]): 0.71 ± 0.04 µM

Compound: CCCCC/C=C\C/C=C\C/C=C\C/C=C\CCCCO [arachidonoyl alcohol]
- critical micellar concentration (CMC) ([2]; ref 46): 30 µM

Compound: CCCCC/C=C\C/C=C\C/C=C\C/C=C\CCCC(=O)OC(CO)CO [2-AG, 2-arachidonoylglycerol]
- IC50 (recombinant human MAO-A): > 100 µM
- IC50 (recombinant human MAO-B [3]): 50.5 ± 0.515 µM
- critical micellar concentration (CMC) ([2]; ref 48): 4.2 ± 0.5 µM
- solubility issues [4]: did not show any solubility issues

Compound: CCCCCCCC/C=C\CCCCCCCC(=O)NCCO [Oleylethanolamide]
- MAO-A IC50 (μM) ± S.D. (recombinant human MAO-A; kynuramine 80 μM, test compounds 0.01 to 100 μM, mean ± S.D. of triplicate): no activity
- MAO-B IC50 (μM) ± S.D. (recombinant human MAO-B [3]; kynuramine 50 μM, test compounds 0.01 to 100 μM, mean ± S.D. of triplicate): no activity
- IC50 (recombinant human MAO-B [3]; [8]): > 100 µM
